In brackets after ≈: the same amount, converted by molar mass. Activity calls are given as the source filed them. No cut-off for these calls is given here.
Legend:
Plasmodium falciparum [1] = experiment: Antiplasmodial activity after 72 hrs against Plasmodium falciparum 3D7 as Malstat LDH activity; format: functional, organism-based; conditions: for IC50: 3D7, 72 h
Summary of the method: (§1)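 Synchronized ring-stage 3D7 plated at 1% parasitemia. Drugs tested at 1 nM to 100 μM, dissolved in DMSO or water; 0.5% DMSO was the negative control. Cultures kept 48, 72, 96 or 120 h, with medium changed at day 3. Viability read by Malstat parasite lactate dehydrogenase activity. IC50 reported as mean ± SEM.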

Plasmodium falciparum [2] = experiment: Antiplasmodial activity after 48 hrs against Plasmodium falciparum 3D7 as Malstat LDH activity; format: functional, organism-based; conditions: for IC50: 3D7, 48 h; summary of the method: as §1
Plasmodium falciparum [3] = experiment: Antiplasmodial activity against Plasmodium falciparum 3D7 as early schizont maturation arrest at IC50 after 48-120 hrs by giemsa stain; format: functional, organism-based
Summary of the method: (§2)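 Synchronized 3D7 cultures exposed to drug at the 96-h IC50 over three life cycles, with 0.5% DMSO as untreated control. Giemsa smears were taken at 48, 72, 96 and 120 h, and developmental stages were counted at each time point.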

Plasmodium falciparum [4] = experiment: Antiplasmodial activity against Plasmodium falciparum 3D7 assessed as multiple-nuclei schizont arrest at IC50 after 96 hrs by transmission electron microscopy; format: functional, organism-based
Summary of the method: (§3)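 Cultures exposed to drug at the 96-h IC50 and collected after 96 h of treatment. Fixed in 1% glutaraldehyde and 4% paraformaldehyde in PBS, then processed for transmission electron microscopy to assess schizont stage and morphology. Untreated parasites served as comparison.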

Plasmodium falciparum [5] = experiment: Antiplasmodial activity after 120 hrs against Plasmodium falciparum 3D7 as Malstat LDH activity; format: functional, organism-based; conditions: for IC50: 3D7, 120 h; summary of the method: as §1
Plasmodium falciparum [6] = experiment: Antiplasmodial activity after 96 hrs against Plasmodium falciparum 3D7 as Malstat LDH activity; format: functional, organism-based; conditions: for IC50: 3D7, 96 h; summary of the method: as §1
Plasmodium falciparum [7] = experiment: Relative activity against Plasmodium falciparum 3D7 as IC50 ratio after 48 and 96 hrs; format: functional
Plasmodium falciparum [8] = experiment: Antiplasmodial activity as ED50 against parasite growth after 48 hrs for Plasmodium falciparum 3D7; format: functional, organism-based; conditions: 3D7, 48 h; summary of the method: as §1
Plasmodium falciparum [9] = experiment: Antiplasmodial activity as ED50 against parasite growth after 96 hrs for Plasmodium falciparum 3D7; format: functional, organism-based; conditions: 3D7, 96 h; summary of the method: as §1
Plasmodium falciparum [10] = experiment: Antiplasmodial activity against Plasmodium falciparum 3D7 as late trophozoite to early schizont arrest at IC50 after 48-120 hrs by giemsa stain; format: functional, organism-based; summary of the method: as §2
Plasmodium falciparum [11] = experiment: Antiplasmodial activity against Plasmodium falciparum 3D7 as 2xnuclei schizont arrest at IC50 after 96 hrs by transmission electron microscopy; format: functional, organism-based; summary of the method: as §3
[12] = Cmax in human at 12 mg/kg administered as single oral dose; format: ADME, organism-based; parameters: dose 12 mg/kg, route oral; conditions: in vivo
Plasmodium falciparum [13] = experiment: Antiplasmodial activity against Plasmodium falciparum 3D7 as delayed first replication cycle at IC50 after 48-120 hrs by giemsa stain; format: functional; summary of the method: as §2
Plasmodium falciparum [14] = experiment: Antiplasmodial activity against Plasmodium falciparum 3D7 as delayed maturation in first replication and early second cycle arrest at IC50; format: functional, organism-based; summary of the method: as §2

IC50 (Plasmodium falciparum [1]) [µM]	IC50 (Plasmodium falciparum [2]) [µM]	IC50 (Plasmodium falciparum [5]) [µM]	IC50 (Plasmodium falciparum [6]) [µM]	Cmax [12] [µg/mL]	Structure (SMILES)	Activity (Plasmodium falciparum [3])	Activity (Plasmodium falciparum [4])	Ratio IC50 (Plasmodium falciparum [7])	IC50 (Plasmodium falciparum [8]) [mg/L]	IC50 (Plasmodium falciparum [9]) [mg/L]	Activity (Plasmodium falciparum [10])	Activity (Plasmodium falciparum [11])	Activity (Plasmodium falciparum [13]) [h]	Activity (Plasmodium falciparum [14])	Activity (Plasmodium falciparum [1])	Activity (Plasmodium falciparum [2])	Activity (Plasmodium falciparum [5])	Activity (Plasmodium falciparum [6])
1.49	5.42	0.12	0.72	–	C[C@H]1c2cccc(O)c2C(=O)C2=C(O)[C@]3(O)C(=O)C(C(N)=O)=C(O)[C@@H](N(C)C)[C@@H]3[C@@H](O)[C@@H]21.O [DOXYCYCLINE]	Active	Active	10	–	–	–	–	–	–	–	–	–	–
4.57	9.04	0.41	0.94	–	CC[C@H]1OC(=O)[C@H](C)[C@@H](O[C@H]2C[C@@](C)(OC)[C@@H](O)[C@H](C)O2)[C@H](C)[C@@H](O[C@@H]2O[C@H](C)C[C@H](N(C)C)[C@H]2O)[C@](C)(O)C[C@@H](C)CN(C)[C@H](C)[C@@H](O)[C@]1(C)O [AZITHROMYCIN]	Active	Active	10	–	–	–	–	–	–	–	–	–	–
1.04	8.08	0.44	0.28	1.9	CC[C@H]1OC(=O)[C@H](C)C(=O)[C@H](C)[C@@H](O[C@@H]2O[C@H](C)C[C@H](N(C)C)[C@H]2O)[C@](C)(OC)C[C@@H](C)C(=O)[C@H](C)[C@H]2N(CCCCn3cnc(-c4cccnc4)c3)C(=O)O[C@]12C [TELITHROMYCIN]	–	–	–	6.56 (≈ 8.08 µM)	0.23 (≈ 0.283 µM)	Active	Active	5	Active	–	–	–	–
–	–	–	–	–	CC(=O)NC[C@H]1CN(c2ccc(N3CCOCC3)c(F)c2)C(=O)O1	–	–	–	–	–	–	–	–	–	inactive	inactive	inactive	inactive
